These results are taken from ChEMBL document CHEMBL2146464, “Structure-activity relationship study of nitrosopyrimidines acting as antifungal agents” (Bioorg Med Chem, 2012).

Data set [1] concerns Candida albicans. Put plainly: Antifungal activity against Candida albicans ATCC 10231 assessed as growth inhibition at 62.5 ug/mL after 24 hrs by microplate reader analysis. The format is functional. As to conditions: ATCC 10231, 24 h, read-out: GI. In a few lines: (§1)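 96-well RPMI-1640 wells with compound at final 250–0.98 µg/mL (DMSO ≤1%). Inoculum 100 µL, 1–5 × 10³ CFU/mL, 200 µL final. Each well includes growth (DMSO, no compound) and sterility controls. % inhibition = 100 − (CTW−SCW)/(GCW−SCW) × 100, run in duplicate.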

Data set [2] concerns Candida tropicalis. The data set can be described thus: Antifungal activity against Candida tropicalis assessed as growth inhibition at 62.5 ug/mL by microplate reader analysis. The format is functional. As to conditions: read-out: GI.
Another data set has as its system Aspergillus fumigatus. The data set can be described thus: Antifungal activity against Aspergillus fumigatus ATCC 26934 at 0.98 to 250 ug/mL by NCCLS broth microdilution method. Format: functional, organism-based. An outline of the steps: (§2)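 MIC by broth microdilution per NCCLS M27-A3/M38-A2 in RPMI-1640 buffered to pH 7.0 with MOPS. Twofold dilutions from 250–0.98 µg/mL, final DMSO ≤1%. Inoculum 1–5 × 10³ CFU/mL. Incubated in a moist dark chamber, 30 °C for Aspergillus and 28–30 °C for dermatophytes. Read visually when control growth allowed. Endpoint is the lowest concentration giving total inhibition of visible growth (MIC100).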
A general note: In broth dilution the organism is exposed to a series of concentrations in liquid medium.

The nature of data set [3]: Acute toxicity in bony fish assessed as mortality at 0.8 ug/mL after 48 hrs. As to conditions: actinopterygii; read-out: Activity.
For data set [4], the system named is Candida tropicalis. The data set can be described thus: Antifungal activity against Candida tropicalis assessed as growth inhibition at 15.6 ug/mL by microplate reader analysis. Format: functional. As to conditions: read-out: GI.
Data set [5] relates to Cryptococcus neoformans. Put plainly: Antifungal activity against Cryptococcus neoformans ATCC 32264 after 48 hrs by NCCLS broth microdilution method. As to conditions: ATCC 32264, 48 h, read-out: MIC100. The format is functional. An outline of the steps: (§3)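 Yeast MIC by NCCLS M27-A3 broth microdilution in RPMI-1640 buffered to pH 7.0 with MOPS. Twofold dilutions of 250–0.98 µg/mL, final DMSO ≤1%. Inoculum 1–5 × 10³ CFU/mL. Incubated at 30 °C in a moist dark chamber. Read visually at 48 h. MIC100 is the lowest concentration with no visible growth versus drug-free control.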

In data set [6] the test system is Cryptococcus neoformans. Put plainly: Antifungal activity against Cryptococcus neoformans ATCC 32264 after 48 hrs by microplate reader analysis. Format: functional. As to conditions: ATCC 32264, 48 h. In a few lines:
(§4)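 Microplate growth-inhibition assay in RPMI-1640, compound at final 250–0.98 µg/mL (DMSO ≤1%). Inoculum 1–5 × 10³ CFU/mL. Sterility and DMSO growth controls included. Percent inhibition is computed from blank-corrected OD relative to the growth control, tested in duplicate.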

The subject of data set [7] is Cryptococcus neoformans. Put plainly: Antifungal activity against Cryptococcus neoformans ATCC 32264 assessed as growth inhibition at 125 ug/mL after 48 hrs by microplate reader analysis. The format is functional. As to conditions: ATCC 32264, 48 h, read-out: GI. In a few lines: as §4
The test system of data set [8] is Cryptococcus neoformans. Put plainly: Antifungal activity against Cryptococcus neoformans ATCC 32264 assessed as growth inhibition at 31.25 ug/mL after 48 hrs by microplate reader analysis. Format: functional. As to conditions: ATCC 32264, 48 h, read-out: GI. An outline of the steps:
as §4

Another data set relates to Trichophyton rubrum. Put plainly: Antifungal activity against Trichophyton rubrum CCC 110 by NCCLS broth microdilution method. The format is functional. As to conditions: read-out: MIC100. An outline of the steps:
as §2

Data set [9] concerns Candida tropicalis. Put plainly: Antifungal activity against Candida tropicalis by microplate reader analysis. The format is functional.
The subject of data set [10] is Candida albicans. Put plainly: Antifungal activity against Candida albicans ATCC 10231 assessed as growth inhibition at 15.6 ug/mL after 24 hrs by microplate reader analysis. As to conditions: ATCC 10231, 24 h, read-out: GI. Format: functional. An outline of the steps:
as §1

Data set [11] deals with Candida tropicalis. The data set can be described thus: Antifungal activity against Candida tropicalis assessed as growth inhibition at 31.25 ug/mL by microplate reader analysis. Format: functional. As to conditions: read-out: GI.
Data set [12] relates to Candida tropicalis. Put plainly: Antifungal activity against Candida tropicalis assessed as growth inhibition at 3.9 ug/mL by microplate reader analysis. Format: functional. As to conditions: read-out: GI.
Data set [13] has as its system Candida tropicalis. The data set can be described thus: Antifungal activity against Candida tropicalis after 48 hrs by NCCLS broth microdilution method. The format is functional. As to conditions: read-out: MIC100. In a few lines:
as §3

Data set [14] concerns Candida albicans. Put plainly: Antifungal activity against Candida albicans ATCC 10231 assessed as growth inhibition at 250 ug/mL after 24 hrs by microplate reader analysis. Format: functional. As to conditions: ATCC 10231, 24 h, read-out: GI. In a few lines:
as §1

Data set [15] has as its system Trichophyton mentagrophytes. The data set can be described thus: Antifungal activity against Trichophyton mentagrophytes ATCC 9972 by NCCLS broth microdilution method. As to conditions: read-out: MIC100. The format is functional. An outline of the steps: as §2
The test system of data set [16] is Cryptococcus neoformans. The data set can be described thus: Fungicidal activity against Cryptococcus neoformans ATCC 32264 after 48 hrs by agar plate dilution method. The format is functional. As to conditions: ATCC 32264, 48 h. An outline of the steps: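 MFC: after the microdilution MIC, material from each clear well was plated onto RPMI-1640 agar buffered with MOPS. Plates incubated at 30 °C and read after 48 h. MFC is the lowest concentration giving total inhibition of visible growth.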

Data set [17] has as its system Cryptococcus neoformans. The data set can be described thus: Antifungal activity against Cryptococcus neoformans ATCC 32264 assessed as growth inhibition at 3.9 ug/mL after 48 hrs by microplate reader analysis. The format is functional. As to conditions: ATCC 32264, 48 h, read-out: GI. An outline of the steps: as §4
Data set [18] relates to Cryptococcus neoformans. The data set can be described thus: Antifungal activity against Cryptococcus neoformans ATCC 32264 assessed as growth inhibition at 7.8 ug/mL after 48 hrs by microplate reader analysis. Format: functional. As to conditions: ATCC 32264, 48 h, read-out: GI. An outline of the steps: as §4
A short description of data set [19]: Acute toxicity in bony fish assessed as mortality at 1.6 ug/mL after 24 hrs. As to conditions: actinopterygii; read-out: Activity.

In brackets after ≈: the same amount, converted by molar mass. Activity calls are given as the source filed them.

For orientation: MIC50 means the lowest concentration that inhibits either 50% of growth or 50% of the strains tested, depending on the study. Low values mean higher susceptibility, high ones lower susceptibility. One may read the MFC as the smallest concentration meeting the test's criterion for killing the fungus.

Regarding `COc1nc(N)c(N=O)c(OCc2ccccc2)n1`, the inhibition of growth at 62.5 µg/mL in the data set with Candida albicans [1] and in the data set with Candida tropicalis [2] was 100% each time. The outcome with Aspergillus fumigatus was inactive. For the same molecule, in data set [3], the mortality at 48 h, 0.8 ug/mL worked out at 100%. The inhibition of growth at 15.6 µg/mL is 96.7% in the data set on Candida tropicalis [4] and 99.6% with Candida albicans [10]. Moreover, the MIC came to 62.5 µg/mL (≈ 240 µM) in the data set with Cryptococcus neoformans [5], 125 µg/mL (≈ 480 µM) with Trichophyton rubrum, 31.2 µg/mL (≈ 120 µM) in the data set with Candida tropicalis [13] and 125 µg/mL (≈ 480 µM) in data set [15]. The figures for the MIC50 against Cryptococcus neoformans [6] and against Candida tropicalis [9] were 3.9 µg/mL (≈ 15 µM) and 7.8 µg/mL (≈ 30 µM), respectively. Besides, the inhibition of growth at 125 µg/mL in the data set on Cryptococcus neoformans [7] was found to be 100%. The inhibition of growth at 31.25 µg/mL was 88.1% in the data set with Cryptococcus neoformans [8] and 100% in the data set on Candida tropicalis [11]. The inhibition of growth at 3.9 µg/mL with Candida tropicalis [12] was determined as 19.7%; in the data set on Cryptococcus neoformans [17] it was 49.2%. Also, the inhibition of growth at 250 µg/mL with Candida albicans [14] was 100%. In the data set with Cryptococcus neoformans [16], the MFC came to 125 µg/mL (≈ 480 µM). In addition, the inhibition of growth at 7.8 µg/mL in the data set with Cryptococcus neoformans [18] worked out at 78.1%. The mortality at 24 h, 1.6 ug/mL in data set [19] came to 100%.
